Screening data from PubChem.
LMPTP inh = LMPTP phosphatase inhibitors, primary screen, biochemical, fluorescence intensity, uHTS. Low molecular weight phosphotyrosine protein phosphatase (Homo sapiens), P24666. recombinant LMPTP-A, OMFP fluorogenic substrate. 360,000 tested, 0.22% active. inhibition, % at 20 µM. AID 651560, 2012;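 active = compounds that cut the enzyme signal by at least half of the control window in the single-dose screen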
Target sequence (P24666 whole entry, looked up): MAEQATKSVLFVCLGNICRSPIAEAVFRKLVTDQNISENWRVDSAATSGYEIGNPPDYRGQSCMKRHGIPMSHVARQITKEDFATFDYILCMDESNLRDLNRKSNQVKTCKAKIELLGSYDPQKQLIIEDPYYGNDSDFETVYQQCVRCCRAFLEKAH
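Assay system: LMPTP-A phosphatase enzyme | Input: 0.625 nM enzyme | Also added: Fluorogenic phosphatase substrate OMFP at 400 µM final | Compound dosing: One test concentration per compound, 20 µM, with 3% DMSO overall | Schedule: 50 min enzyme reaction at room temperature, protected from light | Signal: Fluorescence intensity | Benchmarks: no-enzyme and uninhibited controls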
STEP inh = STEP phosphatase inhibitors, primary screen, biochemical, fluorescence intensity, uHTS; 360,000 tested, 0.25% active; Tyrosine-protein phosphatase non-receptor type 5 (Homo sapiens), P54829; inhibition, % at 20 µM; AID 588621, 2011; recombinant STEP, OMFP fluorogenic substrate;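 active = inhibition at 20 µM, scaled per plate between control wells, above about 37%, limit read from the data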
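material = STEP tyrosine phosphatase | reagent = fluorogenic phosphatase substrate OMFP at 25 µM final | doses = single compound dose of 20 µM, 1% DMSO final | schedule = 20 min reaction, room temperature, in the dark | measured by = fluorescence, 480/540 nm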
DNMT1 block = human DNMT1 methyltransferase inhibitors, primary screen, biochemical, molecular beacon, fluorescence, HinP1I cleavage, uHTS; DNA (cytosine-5)-methyltransferase 1 (Homo sapiens), P26358; inhibition (reported as % activation of signal), % at 10 µM; 360,000 tested, 0.83% active; in the data active = inhibition above about 50%
SUMO1-SIM PPI = modulators of SUMO1 protein-protein interactions, primary screen, biochemical, uHTS | Small ubiquitin-related modifier 1 (Homo sapiens), P63165 | SUMO1 binding to a labelled peptide, TR-FRET, 1 h | inhibition, % at 20 µM | 360,000 tested, 0.33% active | AID 602429, 2012; in the data active = inhibition above about 37%
Target sequence (P63165 whole entry, looked up): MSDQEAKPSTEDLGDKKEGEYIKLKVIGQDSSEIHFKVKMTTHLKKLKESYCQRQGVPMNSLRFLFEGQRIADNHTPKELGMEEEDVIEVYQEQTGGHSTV
Scp1 inh = Scp-1 phosphatase inhibitors, primary screen, biochemical, colorimetric, uHTS | AID 493091, 2011 | Carboxy-terminal domain RNA polymerase II polypeptide A small phosphatase 1 (Homo … | inhibition, % at 20 µM | 340,000 tested, 0.88% active | Recombinant Scp1, phosphopeptide, malachite green phosphate absorbance;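 active = inhibition above about 50% at 20 µM, limit read from the data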
Target sequence (Q9GZU7 76-261 limits assumed): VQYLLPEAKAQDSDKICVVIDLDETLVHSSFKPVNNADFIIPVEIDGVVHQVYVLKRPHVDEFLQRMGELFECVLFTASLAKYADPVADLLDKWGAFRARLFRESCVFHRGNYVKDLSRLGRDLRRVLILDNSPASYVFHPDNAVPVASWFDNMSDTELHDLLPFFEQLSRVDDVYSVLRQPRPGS
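Test system: SCP-1 phosphatase catalytic domain, residues 76-261; measured by: colorimetric phosphate reagent with accelerator and stabiliser, absorbance at 630 nm; timing: enzyme reaction 45 min at room temperature, colour 5 min, stabilisation 30 min; also added: Phosphorylated 17-residue peptide substrate; compound dosing: one concentration, 20 µM, with 1.0% DMSO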
Beacon interf DR = spectral interference with molecular beacon fluorescence, dose response, artefact control for DNMT1 inhibitor project, biochemical, fluorescent molecular beacon | shares compounds with DNMT1 block | spectral interference counter-screen | IC50, µM | 200 tested, under 10 active | AID 602382, 2012; call rule not given here
DNMT1 inh conf = DNMT1 methyltransferase inhibitor retest, confirmation, biochemical, molecular beacon, fluorescence, single concentration; AID 602385, 2012; DNMT1 molecular beacon HinP1I cleavage; shares compounds with DNMT1 block; 2,300 tested, 8% active; inhibition, % at 10 µM;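 active = average inhibition of at least 30% in the single-concentration confirmation test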
Beacon interf = shows spectral interference in the DNMT1 beacon assay; shares compounds with DNMT1 block; DNMT1 molecular beacon spectral interference counterscreen, fluorescence 485/520; activation (fluorescence interference), % at 10 µM; 2,300 tested, 1% active;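 active = activation of at least 30% at 10 µM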;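 also: DNMT1 catalytic domain with a HinP1I cleavage step and a FAM/dabcyl DNA beacon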
Large screens that a line does not name were inactive (follow-up assays come after a bar, where shown). Shown are actives, neighbours in structure and some others; about 1.7% of the full set was active somewhere.

CC(C)NS(=O)(=O)c1ccc(CCC(=O)N2CCc3ccccc3C2)cc1	none
Cn1c(N)c(C(=O)COC(=O)/C=C/c2cccc(Cl)c2)c(=O)n(C)c1=O	DNMT1 block 66.0 | DNMT1 inh conf inactive | Beacon interf inactive
CCOc1ccc(NC(=S)Nc2ccc3nsnc3c2)cc1	DNMT1 block 85, SUMO1-SIM PPI 50 | DNMT1 inh conf inactive | Beacon interf inactive
CCOC(=O)C1CCN(S(=O)(=O)c2ccc3c(c2)CCCN3C(C)=O)CC1	none
CC1(OC(=O)CCc2ccccc2)C(=O)C=C2C=C3CCCN3C=C2C1=O (centres undefined)	DNMT1 block 76.7 | DNMT1 inh conf inactive | Beacon interf inactive
O=C(/C=C/c1ccco1)NC(=S)Nc1ccc(O)c(-c2nc3ccccc3s2)c1	DNMT1 block 67.3 | DNMT1 inh conf inactive | Beacon interf inactive
Clc1ccc2c(N/N=C/c3ccc(Br)cc3)ccnc2c1	DNMT1 block 66 | DNMT1 inh conf inactive | Beacon interf inactive
Clc1ccc(CNc2ccc3nnc(-c4ccccc4)n3n2)cc1	DNMT1 block 66 | DNMT1 inh conf inactive | Beacon interf inactive
COc1cc(OC)cc(C(=O)NNC(=O)CNC(=O)c2cccs2)c1	none
CCOc1ccc(CCN2C(=S)N([C@@H](Cc3ccc(O)cc3)CN3CCC[C@@H]3CN3C(=S)NC[C@@H]3CC(C)C)C[C@@H]2CC(C)C)cc1	none (no result: Scp1 inh)
Cc1c(NC2=NC3(CCCCC3)Cc3ccccc32)c(=O)n(C)n1-c1ccccc1	DNMT1 block 82.7 | DNMT1 inh conf inactive | Beacon interf inactive
O=C(O)c1ccccc1/C=N/NC(=O)c1cc(-c2ccco2)nc2ccccc12	DNMT1 block 90.7, SUMO1-SIM PPI 57.4, Scp1 inh 77.2 | Beacon interf DR inactive | DNMT1 inh conf 38.3 | Beacon interf inactive
O=C(CNC(=O)c1ccco1)NCC(=O)OCc1ccc(Cl)cc1Cl	DNMT1 block 66 | DNMT1 inh conf inactive | Beacon interf inactive
Cc1cccc(C)c1NC(=S)NCCSc1ccc(Cl)cc1	none
CCC(=O)c1ccc(OCc2cn(CC(=O)c3ccc(O)cc3)nn2)cc1	DNMT1 block 54 | DNMT1 inh conf inactive | Beacon interf inactive
Cc1cc(Br)cn2c(CC(C)(C)C)c(-c3cccc(Cl)c3)nc12	none (no result: Scp1 inh)
Cc1ccc(CNC(=O)COC(=O)c2cc(=O)[nH]c3ccccc23)cc1	none
Cc1ccc(S(=O)(=O)N(C)c2ccc(OC(C)C(=O)N(C)c3ccccc3)cc2)cc1 (centres undefined)	DNMT1 block 79 | DNMT1 inh conf inactive | Beacon interf inactive
S=c1[nH]nc(-c2cc(-c3ccccc3)n[nH]2)n1/N=C/C=C/c1ccco1	DNMT1 block 62.4 | DNMT1 inh conf inactive | Beacon interf inactive
COc1ccc2oc(=O)c(C(=O)NCc3cccnc3)cc2c1	DNMT1 block 51.2 | DNMT1 inh conf inactive | Beacon interf inactive
COc1cc(Cl)ccc1OCc1cc(C(=O)N(C)C2CC(C)(C)NC(C)(C)C2)no1	none
COc1ccc(CCNC(=O)[C@H](CC(C)C)NC(=O)N2CCn3c2nc2ccccc23)cc1OC	none
CC1(CCc2ccc3c(c2)OCO3)NCCc2c1[nH]c1ccccc21 (centres undefined)	none
COc1ccc(S(=O)(=O)N2CCOC2CNC(=O)C(=O)NCc2ccccn2)cc1OC (centres undefined)	none (no result: Scp1 inh)
O=C(Nc1ccc(-c2cn3ccccc3n2)cc1)c1ccc(Cl)cc1	DNMT1 block 52.6 | DNMT1 inh conf inactive | Beacon interf inactive
O=c1[nH]c(Nc2ccccc2)cc2cc(Br)ccc12	DNMT1 block 92 | DNMT1 inh conf inactive | Beacon interf inactive
Cc1nc2ccc(C(=O)N3CCCC(CO)(Cc4ccc(F)cc4F)C3)cc2nc1C (centres undefined)	none
COc1ccc(O)c(C(c2c(C)[nH][nH]c2=O)c2c(C)[nH][nH]c2=O)c1	DNMT1 block 53, SUMO1-SIM PPI 43 | DNMT1 inh conf inactive | Beacon interf inactive
CCOC(=O)N1CCN(CC(O)COc2ccccc2C(C)C)CC1 (centres undefined)	none
COc1ccc(C2C(C(=O)c3ccccc3)=C(C)Nc3nc4ccccc4n32)cc1OC (centres undefined)	DNMT1 block 59 | DNMT1 inh conf inactive | Beacon interf inactive
CCOC(=O)c1ccc(N/N=C/c2cc(Br)cc([N+](=O)[O-])c2O)cc1	DNMT1 block 70 | DNMT1 inh conf inactive | Beacon interf inactive
C=CCn1c(SCC(C)=O)nc2scc(-c3ccco3)c2c1=O	DNMT1 block 75 | DNMT1 inh conf inactive | Beacon interf inactive
CC1(C(=O)NS(=O)(=O)c2ccc3c(c2)CCO3)CCN1C(=O)COc1ccc(Cl)cc1 (centres undefined)	DNMT1 block 85.0 (no result: Scp1 inh) | DNMT1 inh conf inactive | Beacon interf inactive
CC(=O)Nc1ccc(OCc2cn(CC(=O)c3ccc(O)cc3)nn2)cc1	DNMT1 block 57.2 (no result: Scp1 inh) | DNMT1 inh conf inactive | Beacon interf inactive
CN(CCC#N)C(=O)COC(=O)c1c2c(nc3ccccc13)/C(=C/c1ccco1)CC2	LMPTP inh 59, DNMT1 block 100, Scp1 inh 78 | DNMT1 inh conf inactive | Beacon interf inactive
CCN(CC)C(=O)C1=C(C)N(CCCOC)C(=O)C(CC(=O)NCc2cccs2)C1 (centres undefined)	none (no result: Scp1 inh)
CC1(C(=O)NS(=O)(=O)c2cccs2)CCN1C(=O)c1ccco1 (centres undefined)	none (no result: Scp1 inh)
O=C(COc1ccc(F)cc1Br)Nc1ccccc1N1CCOCC1	none
Cc1ccccc1/C=N/Nc1ccnc2cc(Cl)ccc12	DNMT1 block 70 | DNMT1 inh conf inactive | Beacon interf inactive
CCCCCCCC[n+]1cccc2c3ccccc3ccc21	none
Cn1nc(CC(=O)NC2CCCCC2)c2ccccc2c1=O	none
CCOC(=O)c1c(C)[nH]c(C(=O)OCC(=O)Nc2cc(Cl)ccc2OC)c1C	none
Cc1ccc(N(C)S(=O)(=O)c2nnc(NC(=O)c3ccco3)s2)cc1	none
CC1CCCCN1CCNC(=O)c1ccc2c(c1)N(Cc1cccc(Cl)c1)C(=O)c1ccccc1S2(=O)=O (centres undefined)	DNMT1 block 86 (no result: Scp1 inh) | DNMT1 inh conf inactive | Beacon interf inactive
O=c1cc(-c2ccco2)oc2c1ccc1ccccc12	DNMT1 block 65.0 | DNMT1 inh conf inactive | Beacon interf inactive
